The list is not random: actives were taken first. Their share in the collection is about 1.8%.
Fam108B inh – mouse Fam108B serine hydrolase inhibitors, primary screen, counter-screen for RBBP9 inhibitor project, biochemical, fluorescence polarization. recombinant Fam108B, FP-Rh probe fluorescence polarization. inhibition, % at 9.51 µM. hit rate 0.33% among 300,000;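 active = inhibition above the screen mean inhibition plus 3 SD, computed separately per campaign, cut at about 18% in these data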;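 note: inhibitors lower polarization as less probe binds the enzyme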
TCR CD3 inh – inhibitors of human TCR-CD3 interaction, primary screen, biochemical, fluorescence, TAMRA-labeled TCR probe; inhibition, % at 9.4 µM; hit rate 0.37% among 360,000; T-cell receptor (TCR); in the data active = inhibition above about 19%;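 note: recombinant mutant TCR 2C K166C tagged with TAMRA read by polarization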
ABHD4 inh – ABHD4 inhibitors, primary screen, biochemical, fluorescence polarization, mouse. (Lyso)-N-acylphosphatidylethanolamine lipase (Mus musculus), Q8VD66. purified mABHD4, FP-Rh probe fluorescence polarization. inhibition, % at 8.92 µM. hit rate 0.54% among 370,000;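 active = inhibition exceeding the mean over every tested compound plus 3 SD, cut at about 30% in these data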
Target sequence (Q8VD66 whole entry, looked up): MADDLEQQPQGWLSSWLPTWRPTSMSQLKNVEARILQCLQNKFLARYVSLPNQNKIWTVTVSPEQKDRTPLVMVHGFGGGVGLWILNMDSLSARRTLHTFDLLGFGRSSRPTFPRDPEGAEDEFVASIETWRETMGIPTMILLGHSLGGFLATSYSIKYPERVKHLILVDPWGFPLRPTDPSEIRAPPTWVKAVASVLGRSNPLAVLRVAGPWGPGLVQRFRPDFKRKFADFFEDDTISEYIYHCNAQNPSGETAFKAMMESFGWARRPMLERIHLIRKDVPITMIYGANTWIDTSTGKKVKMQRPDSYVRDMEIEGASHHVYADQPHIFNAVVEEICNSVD
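assay system = mABHD4 protein | compound dosing = single nominal dose of 8.92 µM, 0.89% DMSO final | read-out basis = percent inhibition of probe binding, normalized to plate controls | schedule = Enzyme–compound pre-incubation 45 min, then probe 60 min, both 25 °C | detection = fluorescence polarization, excitation 525 nm, emission 598 nm, BODIPY TMR filters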
HTRA1 inhibitor – HTRA1 serine protease inhibitors, primary screen, biochemical, fluorescence polarization, HTS. inhibition, % at 5.96 µM. Q92743. recombinant HTRA1, FP-rhodamine activity-based probe. hit rate 0.5% among 340,000; in the data active = inhibition above about 36%
PME-1 inh – PME-1 inhibitors via competitive probe labeling, primary screen, biochemical, fluorescence polarization, FP-Rh probe, HTS. recombinant PME-1. inhibition, % at 5.9 µM. hit rate 0.53% among 320,000. AID 2130, 2009;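 active = inhibition above the campaign mean of all compounds plus 3 SD, cut at about 26% in these data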;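 note: competitive labeling of PME-1 active site by serine hydrolase directed probe; inhibitors block probe labeling so polarization falls and inhibition rises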
SIAE primary – human SIAE inhibitors, primary screen, biochemical, fluorescence polarization, FP-Rh probe, 1536-well HTS; inhibition, % at 9.66 µM; AID 1053197, 2014; hit rate 0.69% among 370,000; Sialate O-acetylesterase (Homo sapiens), Q9HAT2; SIAE FP-Rh probe binding;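 active = inhibition above a cutoff: mean of compounds within the control limits plus 3 SD of those, cut at about 17% in these data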
Large screens that a line does not name were inactive.

Oc1c(Br)c(Br)c(Br)c(Br)c1Br	PME-1 inh 74.8 (no result: Fam108B inh, TCR CD3 inh, ABHD4 inh, SIAE primary)
CC[C@H](C)/C=C(C)/C=C/C1=CC2=C(Cl)C(=O)[C@@](C)(OC(C)=O)C(=O)C2=CO1	HTRA1 inhibitor 77.7 (no result: TCR CD3 inh, ABHD4 inh, SIAE primary)
O=C(O)CCl	none (no result: Fam108B inh, HTRA1 inhibitor, PME-1 inh)
NP(=O)(Oc1ccc(Cl)cc1)Oc1ccc(Cl)cc1	PME-1 inh 71.4
CN1CC[C@@H]2CN[C@H](c3ccccc3)C[C@@H]21	none (no result: Fam108B inh, HTRA1 inhibitor, PME-1 inh)
CN1/C(=C\C=C\C2=[N+](C)c3ccc4ccccc4c3C2(C)C)C(C)(C)c2ccccc21	PME-1 inh 178.6 (no result: TCR CD3 inh, ABHD4 inh, HTRA1 inhibitor, SIAE primary)
COC(=O)C1=C[C@H]([C@@H](C)[C@H](OC)c2ccccc2Br)[C@@H]2[C@H]1c1ccccc1N2C	none (no result: Fam108B inh, TCR CD3 inh, HTRA1 inhibitor, PME-1 inh)
O=C1NC(=S)N(c2ccc(F)cc2)C(=O)/C1=C/c1ccco1	Fam108B inh 51.7 (no result: TCR CD3 inh, ABHD4 inh, HTRA1 inhibitor, SIAE primary)
CN1C[C@H](O)[C@H]2C[C@@H]1c1ccccc1O2	none (no result: Fam108B inh, HTRA1 inhibitor, PME-1 inh)
O=C(NC1CCCCC1)N1Cc2cc(Br)ccc2-n2nncc2C1	none (no result: Fam108B inh, HTRA1 inhibitor, PME-1 inh)
CCOC(=O)c1c(NS(=O)(=O)c2ccccc2)n(CCCOC)c2nc3ccccc3nc12	PME-1 inh 33.2
Cc1cc(Br)c(NC(=O)CN2CC=C(c3ccccc3)CC2)c(Br)c1	PME-1 inh 30.5
O=C(NC(CCC(O)CO)P(=O)(Oc1ccccc1)Oc1ccccc1)OCc1ccccc1 (configuration not stated)	none (no result: Fam108B inh, TCR CD3 inh, HTRA1 inhibitor, PME-1 inh)
CCN(CC)S(=O)(=O)c1cc(NC(=O)C(C)N2CC=C(c3ccccc3)CC2)ccc1C (configuration not stated)	PME-1 inh 47.2
CC(C)C(C(=O)NC(C)(C)C)N1C(=O)CN=C(c2ccccc2)c2ccccc21 (configuration not stated)	none (no result: Fam108B inh, TCR CD3 inh, HTRA1 inhibitor, PME-1 inh)
CN1c2ccc(Br)cc2[C@@H]2NCC[C@@H]2[C@@H]1CO	none (no result: Fam108B inh, TCR CD3 inh, HTRA1 inhibitor, PME-1 inh)
Cc1cc(N2CCNC[C@H]2C)ccc1N1CC[C@H](O)C1	none (no result: Fam108B inh, HTRA1 inhibitor, PME-1 inh)
CCC(CO)NC(=O)C1C=C2c3cccc4[nH]cc(c34)CC2N(C)C1 (configuration not stated)	none
CCCC(=O)N1c2ccc(Cl)cc2C(c2ccccc2)=NCC1C(=O)NC(C)(C)C (configuration not stated)	none (no result: Fam108B inh, TCR CD3 inh, HTRA1 inhibitor, PME-1 inh)
COc1ccc(-c2nc3ccccc3c(=O)n2-c2ccc(OC)cc2)cc1	none
COc1ccc(C(O)P(=O)(Oc2ccccc2)Oc2ccccc2)cc1 (configuration not stated)	PME-1 inh 38.0
CC(=O)c1ccc2c(c1)C1C(Cl)C(Sc3ccccc3[N+](=O)[O-])CC1C(c1ccccc1[N+](=O)[O-])N2 (configuration not stated)	PME-1 inh 85.8
CC(NC(=O)OC1CC2CCC1(C)C2(C)C)P(=O)(Oc1ccccc1)Oc1ccccc1 (configuration not stated)	none (no result: Fam108B inh, TCR CD3 inh, HTRA1 inhibitor, PME-1 inh)
Cc1oc(-c2ccccc2)nc1CN1C(=O)CN=C(c2ccccc2)c2ccccc21	PME-1 inh 32
O=C1CC=C2C3CC4N(CCC45c4cc(O)c(O)cc4N1C25)CC3=CCBr (configuration not stated)	TCR CD3 inh 50.3 (no result: Fam108B inh, PME-1 inh)
Cc1ccccc1NP(=O)(Oc1ccccc1F)Oc1ccccc1F	PME-1 inh 38.9
CCCNC1=C(C)C(=O)C2=C(C1=O)C(COC(N)=O)[C@]1(OC)C3NC3CN21 (some centres not stated)	TCR CD3 inh 27.2
CCCCN1CCN(C(=O)COc2cc(=O)n(C)c3ccccc23)CC1	none (no result: Fam108B inh, TCR CD3 inh, HTRA1 inhibitor, PME-1 inh)
CCN(CC)S(=O)(=O)c1ccc(C)c(NCC(=O)Nc2ccc(C#N)c(Cl)c2)c1	none
O=P(CCl)(Nc1ccccc1)C(Cl)(Cl)Cl (configuration not stated)	PME-1 inh 29.9
CC(C)C[C@H]1C(=O)N2CCC[C@H]2[C@]2(O)O[C@](NC(=O)[C@@H]3C=C4c5cccc6[nH]cc(c56)C[C@H]4N(C)C3)(C(C)C)C(=O)N12	HTRA1 inhibitor 41.9 (no result: TCR CD3 inh, ABHD4 inh, SIAE primary)
Cc1cccc(NP(=O)(Oc2ccccc2)Oc2ccccc2)c1C	none
COc1ccc(/C=N\N=C(N)N)cc1	none
